The results in this text go back to ChEMBL document CHEMBL3758073, “Synthesis and Biochemical Evaluation of 3-Phenoxy-1,4-diarylazetidin-2-ones as Tubulin-Targeting Antitumor Agents” (J Med Chem, 2016).

One series addresses Tubulin (Homo sapiens) (UniProt P68371+Q9H4B7+P0DPH7+P68366+Q13509+Q71U36+P04350+Q3ZCM7+P07437+P68363+Q9BQE3+Q6PEY2+Q13885+Q9BVA1+Q9BUF5). Nature of the series: Inhibition of tubulin polymerization in human MCF7 cells assessed as induction of microtubules bundles formation at 1 uM incubated for 16 hrs by FITC-DAPI staining based confocal microscopic analysis. It counts as cell-based.

Series [1] has as its system MCF7. Nature of the series: Binding affinity to beta-Tubulin in human MCF7 cells assessed as inhibition of protein-EBI adduct formation at Cys239 and Cys354 at 10 uM pre-incubated for 2 hrs followed by EBI addition after 1.5 hrs by Western blot analysis. The class given is cell-based. In a few lines:
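MCF-7 seeded at 5×10^4 cells/well and incubated overnight. Treated 2 h with test agent at 10 μM or with vehicle (0.1% v/v ethanol), then with N,N'-ethylene-bis(iodoacetamide) for a further 1.5 h. Cells washed in ice-cold PBS and lysed in Laemmli buffer. SDS-PAGE, PVDF transfer and β-tubulin immunoblot to detect the faster-migrating β-tubulin–EBI adduct. Three independent experiments.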
Background: A western blot detects proteins with antibodies after separation by electrophoresis.

The nature of series [2]: Half life of the compound in pH 7.4 after 3 to 24 hrs by HPLC. It counts as physicochemical. In short, it runs like this: (§1)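 10 mg compound was dissolved in 10 ml mobile phase as stock. 200 µL stock was diluted into 9.8 mL phosphate buffer (pH 4, 7.4 or 9, British Pharmacopeia 2010) and injected immediately. Samples were analysed at t=0, then every 3 h to 24 h, by reverse-phase C8 HPLC: acetonitrile:water 50:50, 1 ml/min, 254 nm detection. Half-life was derived from these runs.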

Series [3] is described as follows: Half life of the compound in pH 9 after 3 to 24 hrs by HPLC. The class given is physicochemical. In short, it runs like this:
as §1

Series [4] can be described thus: Half life of the compound in pH 4 after 3 to 24 hrs by HPLC. It counts as physicochemical. In a few lines:
as §1

The next series has as its target Tubulin (Sus scrofa) (UniProt P02554+P02550). Nature of the series: Inhibition of porcine tubulin polymerization assessed as inhibition of tubulin assembly Vmax rate at 10 uM by spectrophotometric analysis. The class given is protein assay. In a few lines:
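Tubulin polymerisation kit (>97% pure porcine tubulin, OD-based). Tubulin plus GTP at 37 °C with test agent at 10 μM final; 1% v/v ethanol as vehicle. A340 read every 30 s for 60 min at 37 °C. Fold change in Vmax calculated relative to vehicle; mean of three separate experiments.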

Series [5] concerns MCF7. The experiment in a line: Induction of apoptosis in human MCF7 cells assessed as accumulation at sub-G0/G1 level at 100 nM after 72 hrs by propidium iodide staining based flow cytometric analysis (reference value: 4%). The class given is functional. (Flow cytometry measures light scatter and fluorescence of single cells or particles in a stream.)
For series [6], the system named is MCF7. The experiment in a line: Antiproliferative activity against human MCF7 cells assessed as cell viability pre-incubated for 24 hrs with CO2 followed by compound addition after 72 hrs by MTT assay. The class given is functional, cell-based. In a few lines:
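MCF-7 grown in Eagle's MEM with 10% FBS, 2 mM L-glutamine, penicillin/streptomycin and 1% non-essential amino acids. Cells seeded at 2.5 x 10⁴ cells/mL, 24 h at 37 °C, then dosed from ethanol stocks over 1 nM–100 µM (vehicle 1% v/v ethanol) for 72 h. MTT at 1 mg/mL final, 2 h in the dark, DMSO solubilisation. Viability set against untreated controls; IC50 is the mean of three experiments in triplicate.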
In general terms: Tetrazolium assays rely on reduction of a dye to a coloured formazan, in cell work by metabolically active cells.

Series [7] concerns MCF7. Nature of the series: Cytotoxicity against human MCF7 cells assessed as induction of cell death at 10 uM after 72 hrs by LDH assay. It counts as cell-based. Conditions: mcf7, 72 h. In a few lines:
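Cell death in MCF-7 measured by LDH release. Seeding and dosing as for the MTT assay; after 72 h, lysis solution added to blank wells for 1 h to give 100% death. Supernatant mixed with substrate (INT to formazan) for 30 min at rt in the dark, then stopped and read at 490 nm. Percentage cell death reported at 10 μM; assays in triplicate.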

A short description of series [8]: Antiproliferative activity against human MDA-MB-321 cells assessed as cell viability after 72 hrs by MTT assay. It counts as functional, cell-based. In short, it runs like this:
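MDA-MB-231 cells kept in DMEM with 10% FBS, 2 mM L-glutamine and penicillin/streptomycin. Seeded at 2.5 x 10⁴ cells/mL, 24 h at 37 °C, then exposed for 72 h to 1 nM–100 µM from ethanol stocks (1% v/v ethanol vehicle). MTT added at 1 mg/mL final for 2 h in the dark, DMSO solubilisation, absorbance read, viability relative to untreated controls.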

The subject of series [9] is MCF7. The experiment in a line: Induction of cell cycle arrest in human MCF7 cells assessed as accumulation at G2/M phase at 50 nM after 24 hrs by propidium iodide staining based flow cytometric analysis (reference value: 25%). The class given is functional.
Series [10] is described as follows: Antitumor activity against human UACC62 cells xenografted in athymic nude mouse assessed as reduction in tumor cell growth at 37.5 mg/kg, ip by hollow fiber assay. The class given is functional. Particulars: UACC-62, ip, read-out: TGI.
Series [11] can be described thus: Antiproliferative activity against human NCI60 cells by SRB assay. It counts as functional. In short, it runs like this:
(§2)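 NCI panel of 56 cell lines (MCF-7 included), run after an initial single-dose 10 μM screen. Five-dose testing used a sulphorhodamine B protein-staining read-out. GI50 (50% growth inhibition) and LC50 (50% lethal concentration) were derived for each line, and a mean GI50 was taken across the panel.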

The subject of series [12] is MCF7. The experiment in a line: Inhibition of tubulin polymerization in human MCF7 cells assessed as loss of microtubules formation at 100 nM incubated for 16 hrs by FITC-DAPI staining based confocal microscopic analysis. It counts as functional, cell-based. In a few lines: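 MCF-7 seeded at 1×10^5 cells/ml on chamber glass slides and treated 16 h with paclitaxel (1 μM), test agent (100 nM) or vehicle (1% v/v ethanol). Fixed 20 min in 4% paraformaldehyde, permeabilised in 0.5% Triton X-100, blocked in 5% BSA. Stained with anti-α-tubulin–FITC (DM1A, 1:100, 2 h rt) and Alexa Fluor 488, DAPI counterstain. Imaged by confocal microscopy; three independent occasions.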

Series [13] is described as follows: Toxicity in ip dosed athymic nude mouse. It counts as organism-based. Conditions: in vivo.
In series [14] the test system is MCF7. The experiment in a line: Induction of apoptosis in human MCF7 cells assessed as accumulation at sub-G0/G1 level at 50 nM after 72 hrs by propidium iodide staining based flow cytometric analysis (reference value: 4%). It counts as functional.
The test system of series [15] is MCF7. Nature of the series: Induction of cell cycle arrest in human MCF7 cells assessed as accumulation at G2/M phase at 50 nM after 48 hrs by propidium iodide staining based flow cytometric analysis (reference value: 25%). It counts as functional.
The test system of series [16] is MCF7. Nature of the series: Antiproliferative activity against human MCF7 cells by SRB assay. It counts as functional. In a few lines:
as §2

The structures appear in SMILES notation. Activity calls are given as the source filed them.

Tubulin (Sus scrofa), sequence (P02550 whole entry, looked up): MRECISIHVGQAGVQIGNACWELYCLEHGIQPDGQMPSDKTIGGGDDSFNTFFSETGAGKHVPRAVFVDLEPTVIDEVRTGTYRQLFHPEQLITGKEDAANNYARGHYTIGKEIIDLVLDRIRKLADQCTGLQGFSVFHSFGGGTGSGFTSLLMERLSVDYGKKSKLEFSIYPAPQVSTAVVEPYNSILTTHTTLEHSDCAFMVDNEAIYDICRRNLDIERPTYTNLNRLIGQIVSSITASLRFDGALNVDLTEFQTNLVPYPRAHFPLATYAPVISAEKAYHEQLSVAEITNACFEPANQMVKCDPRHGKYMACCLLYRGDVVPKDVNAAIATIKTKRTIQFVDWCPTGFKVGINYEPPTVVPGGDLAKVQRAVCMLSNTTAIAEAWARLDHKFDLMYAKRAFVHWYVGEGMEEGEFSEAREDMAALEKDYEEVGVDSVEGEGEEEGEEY
Tubulin (Sus scrofa), sequence (P02554 whole entry, looked up): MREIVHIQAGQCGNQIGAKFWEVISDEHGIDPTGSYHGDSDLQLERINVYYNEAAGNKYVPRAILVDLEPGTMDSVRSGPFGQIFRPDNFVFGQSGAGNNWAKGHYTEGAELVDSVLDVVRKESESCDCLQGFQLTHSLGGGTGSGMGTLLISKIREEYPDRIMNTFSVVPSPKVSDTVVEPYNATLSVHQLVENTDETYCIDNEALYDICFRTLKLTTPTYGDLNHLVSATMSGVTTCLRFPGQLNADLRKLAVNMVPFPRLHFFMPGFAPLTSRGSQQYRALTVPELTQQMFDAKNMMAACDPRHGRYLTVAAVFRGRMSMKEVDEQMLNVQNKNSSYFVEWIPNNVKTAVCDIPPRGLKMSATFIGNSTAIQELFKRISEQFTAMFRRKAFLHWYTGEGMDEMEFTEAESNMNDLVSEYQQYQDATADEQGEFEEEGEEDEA

For `CC(=O)O[C@H]1C(=O)[C@@]2(C)[C@H]([C@H](OC(=O)c3ccccc3)[C@]3(O)C[C@H](OC(=O)[C@H](O)[C@@H](NC(=O)c4ccccc4)c4ccccc4)C(C)=C1C3(C)C)[C@]1(OC(C)=O)CO[C@@H]1C[C@@H]2O`, the inhibition result on Tubulin (Homo sapiens) was “Active”.
For `COc1cc2c(c(OC)c1OC)-c1ccc(OC)c(=O)cc1[C@@H](NC(C)=O)CC2`, the outcome in the series with MCF7 [1] was Active.
As a reminder, the half-life is the time needed for the level to fall by half in the phase considered. The low end stands for rapid decline, the high end for slow decline. For orientation: IC50 means the concentration at which inhibition is half-maximal. `COc1ccc([C@@H]2[C@@H](Oc3ccccc3)C(=O)N2c2cc(OC)c(OC)c(OC)c2)cc1O` (relative stereo): the half-life is 8 h in series [2], 11 h in series [3] and 12 h in series [4]. Moreover, on Tubulin (Sus scrofa), the fold change (FC) came out at 3.2. Also, the Activity in the series with MCF7 [5] worked out at 34%; in the series on MCF7 [7], 29%. Besides, in the series on MCF7 [6], the IC50 turned out to be 38 nM.
As a reminder, the GI50 is the concentration at which growth is held to half of that of the control. Lower therefore signals greater sensitivity of the cells. Consider `COc1ccc([C@@H]2[C@@H](Oc3ccccc3)C(=O)N2c2cc(OC)c(OC)c(OC)c2)cc1N` (relative stereo), for which the half-life was more than 24 h in [2], 18 h in series [3] and 18 h in series [4]. The IC50 in series [8] was determined as 15 nM; with MCF7 [6], 13 nM. Besides, the Activity is given as 57% in the series with MCF7 [9], 35% in the series with MCF7 [14], 73% in the series on MCF7 [15] and 10.2% in the series with MCF7 [7]. The inhibition in vivo at 37.5 mg/kg in series [10] was 50%. The GI50 in [11] was 22.4 nM; in the series with MCF7 [16], less than 10 nM. Also, the inhibition result in the series on MCF7 [12] was “Active”. In addition, the outcome in the series on MCF7 [1] was Active. The compound also came in with an MTD in series [13] of 100 mg/kg. Besides, the fold change (FC) at Tubulin (Sus scrofa) amounted to 1.8.
Take `COc1cc(N2C(=O)[C@@H](Oc3ccccc3)[C@H]2c2ccc(N(C)C)cc2)cc(OC)c1OC` (relative stereo): the fold change (FC) at Tubulin (Sus scrofa) was 0. For the same compound, the IC50 in the series with MCF7 [6] was 31000 nM. In addition, the Activity in the series with MCF7 [7] is listed as 5.9%.
In the same order, the values of `COc1cc(N2C(=O)[C@H](Oc3ccccc3)[C@H]2c2ccc(C#N)cc2)cc(OC)c1OC` (relative stereo) are 0, 168000 nM and 2.1%.
Consider `COc1ccc([C@@H]2[C@H](Oc3ccccc3)C(=O)N2c2cc(OC)c(OC)c(OC)c2)cc1O` (relative stereo), for which the GI50 in series [11] amounted to 1450 nM; in the series with MCF7 [16] it was 360 nM. For the same compound, the fold change (FC) at Tubulin (Sus scrofa) is 1.1. Also, the IC50 in the series on MCF7 [6] worked out at 383 nM. Also, the Activity with MCF7 [7] is on record as 2.8%.
Take `COc1ccc(/C=C\c2cc(OC)c(OC)c(OC)c2)cc1O` [COMBRETASTATIN A4]: in the series with MCF7 [12], the inhibition result is “Active”. The result in the series with MCF7 [1] was Active. Besides, on Tubulin (Sus scrofa), the fold change (FC) amounted to 6. The IC50 in the series on MCF7 [6] was determined as 3.9 nM. Also, the Activity with MCF7 [7] is reported as 5.5%.
